Experimental data: ChEMBL document CHEMBL4043167, “Identification of pyrazolopyrimidine arylsulfonamides as CC-chemokine receptor 4 (CCR4) antagonists” (Bioorg Med Chem, 2017)
Values after ≈ are worked out from the molar mass of the structure shown. Active and inactive are the calls of the source. The rule behind the calls is not given here.

How the values were obtained:
[1] = Lipophilicity, log D of the compound by chromatographic analysis; format: physicochemical
Outline: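 Chromatographic logD measured at pH 7.4 (chromlogD7.4).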

[2] = target: T1, C-C chemokine receptor type 4 (Homo sapiens, UniProt P51679); experiment: Antagonist activity at human recombinant CCR4 receptor expressed in CHO cell membranes by [35S]GTPgammaS binding assay; format: functional
T1 sequence (P51679 whole entry): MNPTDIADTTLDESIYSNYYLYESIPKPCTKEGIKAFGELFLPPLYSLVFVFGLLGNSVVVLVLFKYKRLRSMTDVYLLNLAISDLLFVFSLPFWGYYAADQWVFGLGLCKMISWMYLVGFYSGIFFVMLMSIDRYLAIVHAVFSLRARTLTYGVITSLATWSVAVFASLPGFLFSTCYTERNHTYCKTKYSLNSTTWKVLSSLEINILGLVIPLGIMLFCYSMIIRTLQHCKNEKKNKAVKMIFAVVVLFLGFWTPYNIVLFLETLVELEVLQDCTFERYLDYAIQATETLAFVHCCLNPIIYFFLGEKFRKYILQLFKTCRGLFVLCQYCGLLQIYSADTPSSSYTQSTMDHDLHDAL

[3] = Kinetic solubility of the compound by chemiluminescent nitrogen detection assay; format: physicochemical; settings: read-out: Kinetic_solubility
[4] = Clearance in rat microsomes; format: ADME, Microsome
[5] = Volume of distribution at steady state in Sprague Dawley (crl:CD(SD)) rat at 1 mg/kg, iv by LCMS/MS method; format: ADME, organism-based; settings: in vivo, read-out: Vdss
Outline: (§1)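 Rat given a single IV dose of 1 mg/kg; blood clearance, half-life and volume of distribution derived from the IV profile.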

[6] = target: T1, C-C chemokine receptor type 4; experiment: (§2) Antagonist activity at CCR4 receptor in human whole blood assessed as F-actin polymerization after 30 mins by FACS-based flow cytometric analysis; settings: read-out: pA2 (converted)
[7] = Volume of distribution at steady state in Beagle dog at 1 mg/kg by LCMS/MS method; format: ADME, organism-based, Canis lupus familiaris; settings: in vivo, read-out: Vdss
[8] = system: Rattus norvegicus; experiment: Clearance in Sprague Dawley (crl:CD(SD)) rat at 1 mg/kg, iv by LCMS/MS method; format: ADME, organism-based; settings: in vivo; outline: as §1
[9] = Oral bioavailability in Beagle dog at 1 mg/kg by LCMS/MS method; format: ADME, organism-based, Canis lupus familiaris; settings: in vivo
[10] = Clearance in dog microsomes; format: ADME, Canis lupus familiaris, Microsome
[11] = Half life in Beagle dog at 1 mg/kg by LCMS/MS method; format: ADME, organism-based, Canis lupus familiaris; settings: in vivo
[12] = system: Canis familiaris; experiment: Clearance in Beagle dog at 0.5 mg/kg by LCMS/MS method; settings: in vivo
[13] = Oral bioavailability in Sprague Dawley (crl:CD(SD)) rat at 1 mg/kg by LCMS/MS method; format: ADME, organism-based; settings: in vivo
Outline: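 Rat given an oral dose of 1 mg/kg, with a 1 mg/kg IV dose for comparison; oral bioavailability calculated.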

[14] = Half life in Sprague Dawley (crl:CD(SD)) rat at 1 mg/kg, iv by LCMS/MS method; format: ADME, organism-based; settings: in vivo; outline: as §1
[15] = Clearance in human microsomes; format: ADME, Microsome
[16] = target: albumin (Homo sapiens, UniProt P02768); experiment: Binding affinity to HSA; format: ADME; settings: human serum albumin (HSA), read-out: PB (converted)
Sequence of albumin (P02768 whole entry): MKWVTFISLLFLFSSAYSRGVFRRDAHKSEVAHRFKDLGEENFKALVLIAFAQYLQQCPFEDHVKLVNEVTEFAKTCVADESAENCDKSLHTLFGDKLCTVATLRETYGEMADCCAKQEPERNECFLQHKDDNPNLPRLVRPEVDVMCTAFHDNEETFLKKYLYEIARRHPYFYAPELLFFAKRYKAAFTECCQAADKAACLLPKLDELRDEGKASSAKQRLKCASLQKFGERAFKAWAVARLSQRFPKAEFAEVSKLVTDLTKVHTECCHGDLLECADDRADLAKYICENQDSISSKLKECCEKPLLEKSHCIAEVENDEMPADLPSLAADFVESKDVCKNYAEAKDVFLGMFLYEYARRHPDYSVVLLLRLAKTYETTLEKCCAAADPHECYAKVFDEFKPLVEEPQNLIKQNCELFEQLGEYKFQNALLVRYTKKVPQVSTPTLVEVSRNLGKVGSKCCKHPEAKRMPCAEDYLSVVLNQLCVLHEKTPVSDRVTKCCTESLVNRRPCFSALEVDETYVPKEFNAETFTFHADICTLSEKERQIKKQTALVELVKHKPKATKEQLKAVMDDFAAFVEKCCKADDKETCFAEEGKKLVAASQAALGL

[17] = target: T2, C-C chemokine receptor type 4 (Homo sapiens) (UniProt P51679); experiment: as §2
T2 sequence (whole entry): T1 sequence (P51679 whole entry)

Compound | chromatographic logD [1] | IC50 [2] [nM] | solubility kinetic [3] [µM] | other results
COc1nn(C)c2nc(NC3COC3)nc(NS(=O)(=O)c3cccc(Cl)c3Cl)c12 | 2.2 | 10000 | ≥ 712 | –
Cn1ncc2c(NS(=O)(=O)c3cccc(Cl)c3Cl)ccnc21 | 1.7 | 12600 | ≥ 310 | –
COc1nc(NS(=O)(=O)c2cccc(Cl)c2Cl)c2c(OC)nn(C)c2n1 | 1.9 | 794 | 148 (≈ 61.9 µg/mL) | –
COCCOc1nn(C)c2ncnc(NS(=O)(=O)c3cccc(Cl)c3Cl)c12 | 2.3 | 794 | ≥ 463 | –
COc1ccc2c(cnn2C)c1NS(=O)(=O)c1cccc(Cl)c1Cl | 5 | 10000 | 175 (≈ 67.6 µg/mL) | –
COc1nn(C)c2cccc(NS(=O)(=O)c3cccc(Cl)c3Cl)c12 | 6.5 | 794 | 80 (≈ 30.9 µg/mL) | –
COc1ccc(COc2nc(Br)cnc2NS(=O)(=O)c2ccc(C)cc2)cc1OCCN(C)C | 3.1 | – | 309 (≈ 170 µg/mL) | –
COCCn1nc(OC)c2c(NS(=O)(=O)c3cccc(Cl)c3Cl)ncnc21 | 2.6 | 316 | ≥ 442 | –
CNC(=O)Cn1nc(OC)c2c(NS(=O)(=O)c3cccc(Cl)c3Cl)ncnc21 | 1.3 | 631 | ≥ 509 | –
COc1nn(CCN(C)C)c2ncnc(NS(=O)(=O)c3cccc(Cl)c3Cl)c12 | 1.6 | 3980 | 358 (≈ 159 µg/mL) | –
COc1nn(C)c2nc(C)nc(NS(=O)(=O)c3cccc(Cl)c3Cl)c12 | 3.4 | 631 | ≥ 557 | –
CNc1nc(NS(=O)(=O)c2cccc(Cl)c2Cl)c2c(OC)nn(C)c2n1 | 3.2 | 79.4 | 376 (≈ 157 µg/mL) | –
CCNc1nc(NS(=O)(=O)c2cccc(Cl)c2Cl)c2c(OC)nn(C)c2n1 | 4.2 | 251 | 219 (≈ 94.5 µg/mL) | –
COc1nn(CC(N)=O)c2ncnc(NS(=O)(=O)c3cccc(Cl)c3Cl)c12 | 1.1 | 501 | ≥ 490 | –
COc1nn(C)c2ncnc(NS(=O)(=O)c3cccc(Cl)c3Cl)c12 | 2.4 | 63.1 | ≥ 581 | CL [4]: 0.58 mL/min/g; Vd [5]: 0.3 L/kg; Kb [6]: > 6.31 µM; Vd [7]: 0.3 L/kg; clearance [8]: 2 mL/min/kg; bioavailability [9]: 100%; CL [10]: 0.65 mL/min/g; half-life [11]: 36 min; clearance [12]: 4 mL/min/kg; bioavailability [13]: 62%; half-life [14]: 114 min; CL [15]: < 0.53 mL/min/g; fraction unbound [16]: 0.015
Cn1ncc2c(NS(=O)(=O)c3cccc(Cl)c3Cl)cccc21 | 3.2 | 3160 | 170 (≈ 60.6 µg/mL) | –

Compound | chromatographic logD [1] | IC50 [2] [nM] | solubility kinetic [3] [µM] | other results
COc1nn(C)c2nc(NCCN(C)C)nc(NS(=O)(=O)c3cccc(Cl)c3Cl)c12 | 1.4 | > 31600 | ≥ 444 | –
COc1n[nH]c2ncnc(NS(=O)(=O)c3cccc(Cl)c3Cl)c12 | 1.8 | 158 | 402 (≈ 150 µg/mL) | –
CCn1[nH]c2ncnc(NS(=O)(=O)c3cccc(Cl)c3Cl)c2c1=O | 1.2 | > 31600 | ≥ 383 | –
COc1nn(C(C)C)c2ncnc(NS(=O)(=O)c3cccc(Cl)c3Cl)c12 | 4.5 | 251 | 404 (≈ 168 µg/mL) | –
COCCNc1nc(NS(=O)(=O)c2cccc(Cl)c2Cl)c2c(OC)nn(C)c2n1 | 3.3 | 7940 | ≥ 441 | –
COc1nn(CC(=O)O)c2ncnc(NS(=O)(=O)c3cccc(Cl)c3Cl)c12 | 0.8 | 200 | ≥ 483 | –
COc1nn(C)c2ncnc(NS(=O)(=O)c3ccc(Cl)s3)c12 | 1.6 | 79.4 | ≥ 538 | Kb [6]: > 6.31 µM; fraction unbound [16]: 0.023
O=S(=O)(Nc1ncnc2[nH]nc(O)c12)c1cccc(Cl)c1Cl | 0.8 | 15800 | ≥ 234 | –
Cn1ncc2c(NS(=O)(=O)c3cccc(Cl)c3Cl)ncnc21 | 1.7 | 1260 | 476 (≈ 171 µg/mL) | –
COc1nn(C)c2nc(N(C)C)nc(NS(=O)(=O)c3cccc(Cl)c3Cl)c12 | 4 | 631 | ≥ 626 | –
COc1nn(C)c2nc(NC(C)C)nc(NS(=O)(=O)c3cccc(Cl)c3Cl)c12 | 5.2 | 3160 | ≥ 551 | –
COc1nn(C2COC2)c2ncnc(NS(=O)(=O)c3cccc(Cl)c3Cl)c12 | 2.1 | 251 | 142 (≈ 61.1 µg/mL) | –
Cn1nc(NS(=O)(=O)c2cccc(Cl)c2Cl)c2ccccc21 | 4.6 | 2000 | 124 (≈ 44.2 µg/mL) | –
COc1cccc2c1c(NS(=O)(=O)c1cccc(Cl)c1Cl)nn2C | – | – | 288 (≈ 111 µg/mL) | Vd [5]: 0.5 L/kg; pA2 [17]: inactive; clearance [8]: 17 mL/min/kg; bioavailability [13]: 24%; half-life [14]: 72 min; fraction unbound [16]: 0.023
CCOc1n[nH]c2ncnc(NS(=O)(=O)c3cccc(Cl)c3Cl)c12 | 2.3 | 794 | ≥ 438 | –
COc1nn(C)c2nc(N)nc(NS(=O)(=O)c3cccc(Cl)c3Cl)c12 | 2.4 | 316 | ≥ 649 | –
